Assay results from ChEMBL document CHEMBL1926569, “Novel (E)-1-(4-methyl-2-(alkylamino)thiazol-5-yl)-3-arylprop-2-en-1-ones as potent antimicrobial agents” (2011).
Converted amounts (≈) assume the structure as drawn.

Key:
Aspergillus ochraceus [1] = assay: Ratio of bifonazole to compound for Aspergillus ochraceus ATCC 12066; assay type: functional
Aspergillus ochraceus [2] = assay: Ratio of ketoconazole to compound for Aspergillus ochraceus ATCC 12066; assay type: functional
Candida albicans [3] = assay: Antifungal activity against Candida albicans isolated from human after 72 hrs by serial dilution technique; assay type: functional
Outline: (§1)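 Modified microdilution in 96-well plates. Fungi were kept on malt agar at 4 °C. Spores were washed off in sterile 0.85% saline with 0.1% Tween 80. Compounds were dissolved at 1 mg/ml in 5% DMSO with 0.1% Tween 80 and added to malt broth with inoculum. Plates were shaken at 160 rpm for 72 h at 28 °C. Duplicate, repeated three times.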

Aspergillus ochraceus [4] = assay: Antifungal activity against Aspergillus ochraceus ATCC 12066 after 72 hrs by serial dilution technique; assay type: functional; details: ATCC 12066, 72 h; outline: as §1
Aspergillus fumigatus [5] = assay: Antifungal activity against Aspergillus fumigatus isolated from human incubated for 72 hrs followed by serial sub-cultivation for 72 hrs by serial dilution technique; assay type: functional
Outline: (§2)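 MFC: material from 72 h malt broth microdilution wells was serially sub-cultured into fresh broth plates and incubated a further 72 h at 28 °C. Fungicidal concentration is taken from growth after sub-culture. Duplicate, repeated three times.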

Aspergillus ochraceus [6] = assay: Antifungal activity against Aspergillus ochraceus after 72 hrs by serial dilution technique
Listeria monocytogenes [7] = assay: Antibacterial activity against Listeria monocytogenes NCTC 7973 after 24 hrs by microdilution method; assay type: functional; details: NCTC 7973, 24 h
Outline: (§3)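 Broth microdilution in 96-well plates. Bacterial suspensions were adjusted in sterile saline to 1.0 × 10⁵ CFU/ml, prepared daily and kept at 4 °C. Compound was added to LB broth with 1.0 × 10⁴ CFU per well and shaken at 160 rpm for 24 h at […] (so in the source). MIC is the lowest concentration with no visible growth under a binocular microscope. OD655 was also read. Duplicate, repeated three times.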

Talaromyces funiculosus [8] = assay: Ratio of bifonazole to compound for Penicillium funiculosum ATCC 36839; assay type: functional
Penicillium ochrochloron [9] = assay: Ratio of bifonazole to compound for Penicillium ochrochloron ATCC 9112; assay type: functional
Bacillus cereus [10] = assay: Antibacterial activity against clinical isolate of Bacillus cereus incubated for 24 hrs followed by serial sub-cultivation for 24 hrs by microdilution; assay type: functional
Outline: (§4)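 MBC: after the 24 h LB broth microdilution (1.0 × 10⁴ CFU per well, 160 rpm), wells were serially sub-cultured into fresh broth plates and incubated a further 24 h. MBC is the lowest concentration with no visible growth, taken as 99.5% killing of the original inoculum. Duplicate, repeated three times.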

Pseudomonas aeruginosa [11] = assay: Ratio of ampicillin MIC to compound MIC for Pseudomonas aeruginosa ATCC 27853; assay type: functional
Talaromyces funiculosus [12] = assay: Antifungal activity against Penicillium funiculosum ATCC 36839 incubated for 72 hrs followed by serial sub-cultivation for 72 hrs by serial dilution technique; assay type: functional; details: ATCC 36839, 72 h; outline: as §2
Trichoderma viride [13] = assay: Antifungal activity against Trichoderma viride IAM 5061 incubated for 72 hrs followed by serial sub-cultivation for 72 hrs by serial dilution technique; assay type: functional; details: IAM 5061, 72 h; outline: as §2
Listeria monocytogenes [14] = assay: Antibacterial activity against Listeria monocytogenes NCTC 7973 incubated for 24 hrs followed by serial sub-cultivation for 24 hrs by microdilution; assay type: functional; details: NCTC 7973, 24 h; outline: as §4
Aspergillus flavus [15] = assay: Antifungal activity against Aspergillus flavus ATCC 9643 incubated for 72 hrs followed by serial sub-cultivation for 72 hrs by serial dilution technique; assay type: functional; details: ATCC 9643, 72 h; outline: as §2
Trichoderma viride [16] = assay: Antifungal activity against Trichoderma viride IAM 5061 after 72 hrs by serial dilution technique; assay type: functional; details: IAM 5061, 72 h; outline: as §1
Staphylococcus aureus [17] = assay: Antibacterial activity against Staphylococcus aureus ATCC 6538 incubated for 24 hrs followed by serial sub-cultivation for 24 hrs by microdilution method; assay type: functional; details: ATCC 6538, 24 h; outline: as §4
Enterococcus faecalis [18] = assay: Antibacterial activity against Enterococcus faecalis isolated from human after 24 hrs by microdilution method; assay type: functional; outline: as §3
Staphylococcus aureus [19] = assay: Antibacterial activity against Staphylococcus aureus ATCC 6538 after 24 hrs by microdilution method; assay type: functional; details: ATCC 6538, 24 h; outline: as §3
Penicillium ochrochloron [20] = assay: Antifungal activity against Penicillium ochrochloron ATCC 9112 after 72 hrs by serial dilution technique; assay type: functional; details: ATCC 9112, 72 h; outline: as §1
Micrococcus flavus [21] = assay: Antibacterial activity against Micrococcus flavus ATCC 10240 incubated for 24 hrs followed by serial sub-cultivation for 24 hrs by microdilution; assay type: functional; details: ATCC 10240, 24 h; outline: as §4
Aspergillus flavus [22] = assay: Antifungal activity against Aspergillus flavus ATCC 9643 after 72 hrs by serial dilution technique; assay type: functional; details: ATCC 9643, 72 h; outline: as §1
Aspergillus niger [23] = assay: Antifungal activity against Aspergillus niger ATCC 6275 after 72 hrs by serial dilution technique; assay type: functional; details: ATCC 6275, 72 h; outline: as §1
Salmonella typhimurium [24] = assay: Antibacterial activity against Salmonella Typhimurium ATCC 13311 incubated for 24 hrs followed by serial sub-cultivation for 24 hrs by microdilution; assay type: functional, Salmonella enterica subsp. enterica serovar Typhimurium; details: Salmonella enterica, ATCC 13311, 24 h; outline: as §4
Candida albicans [25] = assay: Antifungal activity against Candida albicans isolated from human incubated for 72 hrs followed by serial sub-cultivation for 72 hrs by serial dilution technique; assay type: functional; outline: as §2
Aspergillus fumigatus [26] = assay: Ratio of ketoconazole to compound for Aspergillus fumigatus isolated from human; assay type: functional
Talaromyces funiculosus [27] = assay: Antifungal activity against Penicillium funiculosum ATCC 36839 after 72 hrs by serial dilution technique; assay type: functional; details: ATCC 36839, 72 h; outline: as §1
Penicillium ochrochloron [28] = assay: Antifungal activity against Penicillium ochrochloron ATCC 9112 incubated for 72 hrs followed by serial sub-cultivation for 72 hrs by serial dilution technique; assay type: functional; details: ATCC 9112, 72 h; outline: as §2
Candida albicans [29] = assay: Ratio of ketoconazole to compound for Candida albicans isolated from human; assay type: functional
Penicillium ochrochloron [30] = assay: Ratio of ketoconazole to compound for Penicillium ochrochloron ATCC 9112; assay type: functional
Pseudomonas aeruginosa [31] = assay: Antibacterial activity against Pseudomonas aeruginosa ATCC 27853 after 24 hrs by microdilution method; assay type: functional; details: ATCC 27853, 24 h; outline: as §3
Aspergillus niger [32] = assay: Ratio of bifonazole to compound for Aspergillus niger ATCC 6275; assay type: functional
Enterococcus faecalis [33] = assay: Antibacterial activity against Enterococcus faecalis isolated from human incubated for 24 hrs followed by serial sub-cultivation for 24 hrs by microdilution; assay type: functional; outline: as §4
Candida albicans [34] = assay: Ratio of bifonazole to compound for Candida albicans isolated from human; assay type: functional
Salmonella typhimurium [35] = assay: Antibacterial activity against Salmonella Typhimurium ATCC 13311 after 24 hrs by microdilution method; assay type: functional, Salmonella enterica subsp. enterica serovar Typhimurium; details: Salmonella enterica, ATCC 13311, 24 h; outline: as §3
Escherichia coli [36] = assay: Antibacterial activity against Escherichia coli ATCC 35210 incubated for 24 hrs followed by serial sub-cultivation for 24 hrs by microdilution; assay type: functional; details: ATCC 35210, 24 h; outline: as §4
Bacillus cereus [37] = assay: Antibacterial activity against clinical isolate of Bacillus cereus after 24 hrs by microdilution method; assay type: functional; outline: as §3
Trichoderma viride [38] = assay: Ratio of bifonazole to compound for Trichoderma viride IAM 5061; assay type: functional
Aspergillus niger [39] = assay: Antifungal activity against Aspergillus niger ATCC 6275 incubated for 72 hrs followed by serial sub-cultivation for 72 hrs by serial dilution technique; assay type: functional; details: ATCC 6275, 72 h; outline: as §2
Pseudomonas aeruginosa [40] = assay: Antibacterial activity against Pseudomonas aeruginosa ATCC 27853 incubated for 24 hrs followed by serial sub-cultivation for 24 hrs by microdilution; assay type: functional; details: ATCC 27853, 24 h; outline: as §4
Escherichia coli [41] = assay: Antibacterial activity against Escherichia coli ATCC 35210 after 24 hrs by microdilution method; assay type: functional; details: ATCC 35210, 24 h; outline: as §3
Aspergillus ochraceus [42] = assay: Antifungal activity against Aspergillus ochraceus ATCC 12066 incubated for 72 hrs followed by serial sub-cultivation for 72 hrs by serial dilution technique; assay type: functional; details: ATCC 12066, 72 h; outline: as §2
Micrococcus flavus [43] = assay: Antibacterial activity against Micrococcus flavus ATCC 10240 after 24 hrs by microdilution method; assay type: functional; details: ATCC 10240, 24 h; outline: as §3

## CCNc1nc(C)c(C(=O)/C=C/c2ccccc2Cl)s1
Aspergillus ochraceus [1]
  Ratio: 10
Aspergillus ochraceus [2]
  Ratio: 10
Candida albicans [3]
  MIC: 32.7 µM (≈ 10 µg/mL)
Aspergillus ochraceus [4]
  MIC: 32.7 µM (≈ 10 µg/mL)
Aspergillus fumigatus [5]
  MFC: 65.3 µM (≈ 20 µg/mL)
Aspergillus ochraceus [6]
  MIC: 49 µM (≈ 15 µg/mL)
Listeria monocytogenes [7]
  MIC: 98.1 µM (≈ 30.1 µg/mL)
Talaromyces funiculosus [8]
  Ratio: 10
Penicillium ochrochloron [9]
  Ratio: 10
Bacillus cereus [10]
  MBC: 65.3 µM (≈ 20 µg/mL)
Pseudomonas aeruginosa [11]
  Ratio: 10
Talaromyces funiculosus [12]
  MFC: 65.3 µM (≈ 20 µg/mL)
Trichoderma viride [13]
  MFC: 65.3 µM (≈ 20 µg/mL)
Listeria monocytogenes [14]
  MBC: 114 µM (≈ 35.1 µg/mL)
Aspergillus flavus [15]
  MFC: 65.3 µM (≈ 20 µg/mL)
Trichoderma viride [16]
  MIC: 32.7 µM (≈ 10 µg/mL)
Staphylococcus aureus [17]
  MBC: 98.1 µM (≈ 30.1 µg/mL)
Enterococcus faecalis [18]
  MIC: 48.9 µM (≈ 15 µg/mL)
Staphylococcus aureus [19]
  MIC: 81.7 µM (≈ 25.1 µg/mL)
Penicillium ochrochloron [20]
  MIC: 32.7 µM (≈ 10 µg/mL)
Micrococcus flavus [21]
  MBC: 98.1 µM (≈ 30.1 µg/mL)
Aspergillus flavus [22]
  MIC: 49 µM (≈ 15 µg/mL)
Aspergillus niger [23]
  MIC: 49 µM (≈ 15 µg/mL)
Salmonella typhimurium [24]
  MBC: 61.1 µM (≈ 18.7 µg/mL)
Candida albicans [25]
  MFC: 65.3 µM (≈ 20 µg/mL)
Aspergillus fumigatus [26]
  Ratio: 10
Talaromyces funiculosus [27]
  MIC: 32.7 µM (≈ 10 µg/mL)
Penicillium ochrochloron [28]
  MFC: 65.3 µM (≈ 20 µg/mL)
Candida albicans [29]
  Ratio: 10
Penicillium ochrochloron [30]
  Ratio: 10
Pseudomonas aeruginosa [31]
  MIC: 48.9 µM (≈ 15 µg/mL)
Aspergillus niger [32]
  Ratio: 10
Enterococcus faecalis [33]
  MBC: 61.1 µM (≈ 18.7 µg/mL)
Candida albicans [34]
  Ratio: 10
Salmonella typhimurium [35]
  MIC: 48.9 µM (≈ 15 µg/mL)
Escherichia coli [36]
  MBC: 61.1 µM (≈ 18.7 µg/mL)
Bacillus cereus [37]
  MIC: 32.7 µM (≈ 10 µg/mL)
Trichoderma viride [38]
  Ratio: 10
Aspergillus niger [39]
  MFC: 65.3 µM (≈ 20 µg/mL)
Pseudomonas aeruginosa [40]
  MBC: 61.1 µM (≈ 18.7 µg/mL)
Escherichia coli [41]
  MIC: 48.9 µM (≈ 15 µg/mL)
Aspergillus ochraceus [42]
  MFC: 49 µM (≈ 15 µg/mL)
Micrococcus flavus [43]
  MIC: 65.3 µM (≈ 20 µg/mL)
